Laboratory results: PMC4455950 (Journal of the American Chemical Society, 2008)
“Also recorded” adds a separate entry of the source. Read-outs that look alike come from different tables or passages of the source.

Legend:
[1] = biological target: T1, mCD1d:Ig fusion protein (dimeric CD1d) (Mus musculus, UniProt P11609); assay: Competitive binding assay on microarray; conditions: for binding with CD1d stronger than α-GalCer: relative to α-GalCer
T1 sequence (P11609 22-305 limits assumed): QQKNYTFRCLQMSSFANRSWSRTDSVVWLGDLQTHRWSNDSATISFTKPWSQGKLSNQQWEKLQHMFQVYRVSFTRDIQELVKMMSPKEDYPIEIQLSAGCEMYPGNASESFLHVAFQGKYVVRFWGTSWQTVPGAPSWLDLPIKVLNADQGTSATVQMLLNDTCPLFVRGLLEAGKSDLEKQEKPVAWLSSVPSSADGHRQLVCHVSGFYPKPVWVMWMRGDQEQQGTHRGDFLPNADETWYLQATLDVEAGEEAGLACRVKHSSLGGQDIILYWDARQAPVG
T1 sequence (P01887 21-119 partner): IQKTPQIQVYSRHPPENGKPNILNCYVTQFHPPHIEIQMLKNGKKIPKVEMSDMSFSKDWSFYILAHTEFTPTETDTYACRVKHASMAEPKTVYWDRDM
Outline: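 Glass slides carry a covalently attached amine-linked α-GalCer analogue printed at 100 μM. Test compound (400 to 0.1 μM, 1.0% DMSO) is preincubated with dimeric mCD1d:Ig (500 nM) for 5–8 h. Mixture goes on slides 1 h at room temperature, humidified. Detection uses precomplexed biotinylated rat anti-mCD1d (20 μg/mL) plus Cy3-streptavidin (10 μg/mL), 1 h, then a 595 nm scan. Ki is fitted to a competitive surface-binding equation.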

[2] = test system: human Vα24+ NKT cell line cocultured with Hela cells transfected with human CD1d; assay: Cytokine secretion assay using human NKT cell lines; format: cell-based; conditions: for IFN-γ secretion normalized to α-GalCer / IL-4 secretion normalized to α-GalCer: 10 ng/mL glycolipid, 24 h, ELISA, relative to α-GalCer = 1.00; for IFN-γ/IL-4 ratio: IFN-γ ratio/IL-4 ratio, normalized to α-GalCer
Outline: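 Vα24+ NKT lines come from bead-isolated leukopak T cells. They were expanded 10 days on irradiated (3000 rads) CD14-derived immature DCs with 100 ng/mL α-GalCer and 10 IU/mL IL-2. Assay: 20 000 NKT cells plus 2 × 10^4 irradiated (10 000 rads) human CD1d-transfected HeLa cells, 10 ng/mL test compound, 24 h. Supernatant IFN-γ or IL-4 by ELISA, normalised to α-GalCer; triplicate, mean ± SD.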

CD1d [3] = conditions: read-out: dissociation constant from IEF; cited from earlier work
CD1d [4] = conditions: read-out: dissociation constant from ITC; cited from earlier work

Structure (SMILES) | binding with CD1d stronger than α-GalCer [1] | IFN-γ secretion normalized to α-GalCer [2] | IL-4 secretion normalized to α-GalCer [2] | IFN-γ/IL-4 ratio [2] | binding enhancement compared with parent compound 13 ([1]; relative to compound 13) | IFN-γ production (in words) [2] | binding to CD1d (in words) [1] | Ki [1] | Ki versus KD,surf (fold) ([1]; solution Ki compared with KD,surf of surface α-GalCer) | Kd (CD1d [3]) | Kd (CD1d [4])
CCCCCCCCCCCCCCC(O)C(O)C(COC1OC(CO)C(O)C(O)C1O)NC(=O)CCCCCCCc1ccccc1 (centres unmarked) [Compound 13] | approximately 1 order of magnitude | 1.80 ± 0.15 | 0.87 ± 0.27 | 2.07 ± 0.26 | – | – | – | – | – | – | –
CCCCCCCCCCCCCCC(O)C(O)C(COC1OC(CO)C(O)C(O)C1O)NC(=O)CCCCCCCc1ccc(F)cc1 (centres unmarked) [Compound 18] | 2 order of magnitude | 2.39 ± 0.13 | 0.80 ± 0.09 | 3.00 ± 0.16 | approximately 1 order of magnitude | highest IFN-γ cytokine production; also recorded: highest IFN-γ secretion | – | – | – | – | –
CCCCCCCCCCCCCC[C@@H](O)[C@@H](O)[C@H](CO[C@H]1O[C@H](CO)[C@H](O)[C@H](O)[C@H]1O)NC(=O)CCCCCCCc1ccc(OC)cc1 [Compound 19] | – | 2.25 ± 0.06 | 0.79 ± 0.06 | 2.85 ± 0.10 | – | highest IFN-γ cytokine production | – | – | – | – | –
CCCCCCCCCCCCCC[C@@H](O)[C@@H](O)[C@H](CO[C@H]1O[C@H](CO)[C@H](O)[C@H](O)[C@H]1O)NC(=O)CCCCCCCc1ccc(C(F)(F)F)cc1 [Compound 20] | – | 1.43 ± 0.07 | 0.76 ± 0.08 | 1.88 ± 0.08 | – | – | – | – | – | – | –
CCCCCCCCCCCCCC[C@@H](O)[C@@H](O)[C@H](CO[C@H]1O[C@H](CO)[C@H](O)[C@H](O)[C@H]1O)NC(=O)CCCCCCCCCCc1ccc(-c2ccccc2)cc1 [Compound 25] | – | 0.33 ± 0.001 | 0.61 ± 0.06 | 0.55 ± 0.04 | – | less IFN-γ production | lower binding activity | – | – | – | –
CCCCCCCCCCCCCCCCCCCCCCCCCC(=O)N[C@@H](CO[C@H]1O[C@H](CO)[C@H](O)[C@H](O)[C@H]1O)[C@H](O)[C@H](O)CCCCCCCCCCCCCC [α-GalCer, α-galactosylceramide, reference compound] | – | 1.00 | 1.00 | 1.00 | – | – | – | 16 ± 2.1 µM | 30–140 fold | 5.9 µM | 9.7 µM
